This note sets out measurements from PubChem BioAssay.

A short description of assay [1]: inhibitors of TNFa-induced NFkB p65 translocation, primary screen, imaging, HUVEC, MLSMR starter and 10KST1 sets (AID 438).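 Also: compound added about 3h40 before a 20 min TNFalpha stimulation.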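 As to inhibition: signal is the nuclear over cytoplasmic p65 intensity ratio per well.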 The following applies: HUVEC TNFa-induced p65 nuclear translocation; cell count: measured here: nuclei count (cytotoxicity indicator), at 2.08 µM; inhibition: at 2 µM, stronger effect = higher value, 0% TNFa-plus-vehicle, 100% no-TNFa wells.
Assay [2] can be described thus: reduction of polyQ htt aggregates in cells – imaging, exon1htt(103Q)mCFP cells, high-content imaging, primary screen (AID 483;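 active = visual image review flags a hit and inhibition of aggregation exceeds 20%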;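 also: compound exposure lasted 3 days before fixation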;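 as to nuclei count: percent of the per-plate median nuclei count of sample wells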). The following applies: exon1htt(103Q)mCFP cell line, aggregate imaging, at 2 µM; inhibition of aggregation: stronger effect = higher value; nuclei count: measured here: cell count, toxicity.
Assay [3] in a line: endothelial E-selectin expression blockers – imaging, HUVEC, immunofluorescence, MLSMR starter and 10KST1 sets, primary screen (AID 487;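 active = visually confirmed hit in the image check and inhibition above 20%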;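 as to inhibition: signal is fraction of cell area covered by stained E-selectin grains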;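 as to nuclei count: 100% = median nuclei count of all wells on the same plate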). The following applies: HUVEC TNFalpha-induced E-selectin immunofluorescence imaging, at 2 µM; inhibition: stronger effect = higher value; nuclei count: measured here: cell number, toxicity.
In assay [4] the target is Voltage-gated potassium channel subunit beta-2 (Rattus norvegicus) (UniProt P62483). Briefly: inhibitors of rat Kvbeta2 reductase activity – biochemical, NADPH fluorescence, primary screen (AID 622;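 active = fluorescence slope higher than the sample average by over 3 SD, cut at about -0.22 in these data, passing the limit was not always enough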;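 also: slope of raw intensity against log time taken from 70 to 1610 s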). The following applies: recombinant KvBeta, 4-cyanobenzaldehyde reduction, at 10 µM, stronger effect = higher value.
Sequence of Voltage-gated potassium channel subunit beta-2 (Rattus norvegicus) (P62483 whole entry, looked up): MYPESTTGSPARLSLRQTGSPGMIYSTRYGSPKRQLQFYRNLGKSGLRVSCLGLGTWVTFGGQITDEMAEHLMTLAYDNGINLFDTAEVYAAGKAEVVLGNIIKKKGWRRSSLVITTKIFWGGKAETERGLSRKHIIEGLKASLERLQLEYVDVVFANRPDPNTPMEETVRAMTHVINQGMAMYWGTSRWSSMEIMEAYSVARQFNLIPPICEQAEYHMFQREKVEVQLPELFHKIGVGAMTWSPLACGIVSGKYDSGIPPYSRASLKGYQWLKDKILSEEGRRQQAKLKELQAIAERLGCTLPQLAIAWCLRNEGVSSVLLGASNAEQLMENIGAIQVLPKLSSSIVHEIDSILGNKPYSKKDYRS
Assay [5] has the same target. Briefly: enhancers of rat Kvbeta2 NADPH turnover – biochemical, NADPH fluorescence, primary screen (AID 623;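 active = NADPH fluorescence slope more negative than the mean of all samples by about 3 SD, 99.7% confidence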;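 also: fluorescence intensity change per second fitted from 20 to 320 s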). As to conditions: Recombinant KvBeta, NADPH fluorescence decrease slope, 10 min; at 10 µM; stronger effect = lower value.
Assay [6] deals with Muscarinic acetylcholine receptor M4 (Homo sapiens) (UniProt P08173). Briefly: M4-linked GIRK flux change, two-sided – cell-based, HEK293 M4/GIRK, thallium flux, BTC-AM, M4 allosteric agonist project, primary screen (AID 625;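 active = fluorescence slope after compound addition differing from the mean of all tested samples at 99.7% confidence, mostly higher but some lower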;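 also: thallium influx through GIRK channels coupled to M4 in HEK293 cells with BTC-AM dye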). The following applies: at 10 µM, actives lie on both sides. The gist of the method: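 System: HEK293 cells with M4 receptor and GIRK channels | Incubation: Cells overnight at 37 °C, BTC-AM loading 1 h, reads 2 min total | Technique: Kinetic BTC-AM fluorescence sampled at 1 Hz, 10 s pre-addition baseline | Measure: Post-addition slope, 15–24 s, of baseline-normalized fluorescence | Control set: Carbachol positive, DMSO negative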
Sequence of Muscarinic acetylcholine receptor M4 (Homo sapiens) (P08173 whole entry, looked up): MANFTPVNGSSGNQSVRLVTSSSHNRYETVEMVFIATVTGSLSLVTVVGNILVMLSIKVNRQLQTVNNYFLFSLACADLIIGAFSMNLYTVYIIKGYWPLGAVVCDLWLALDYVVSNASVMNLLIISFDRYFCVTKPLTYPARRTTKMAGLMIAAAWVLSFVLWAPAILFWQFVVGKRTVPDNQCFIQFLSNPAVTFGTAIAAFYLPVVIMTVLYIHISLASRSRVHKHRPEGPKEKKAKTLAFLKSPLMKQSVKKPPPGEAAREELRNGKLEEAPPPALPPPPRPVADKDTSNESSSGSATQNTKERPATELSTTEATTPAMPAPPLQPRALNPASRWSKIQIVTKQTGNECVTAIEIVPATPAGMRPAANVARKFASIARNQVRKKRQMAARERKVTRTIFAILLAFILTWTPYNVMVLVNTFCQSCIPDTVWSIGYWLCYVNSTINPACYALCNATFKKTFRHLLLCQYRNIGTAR

The nature of assay [7]: blockers of RIG-like receptor reporter activation – cell-based, Sendai virus stimulus, luciferase, 10K MLSCN set, TLR/RLR signaling modifier project, primary screen (AID 602276;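 active = inhibition at or above 50% at 10 µM; inactive = inhibition below 50%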;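 also: firefly luciferase from ISG56 promoter only with Renilla not read in this screen; 0% = Sendai virus plus DMSO and 100% = medium plus DMSO without virus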). The following applies: HEK293 RL24 IRF3 luciferase reporter, at 10 µM, stronger effect = higher value.
The nature of assay [8]: TLR3 IRF3 reporter activation blockers – cell-based, poly I:C stimulus, luciferase, 10K MLSCN set, primary screen (AID 602277;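 active = inhibition of the reporter signal at or above 50%; inactive = inhibition below 50%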). As to conditions: HEK293-TLR3 RL24 IRF3 luciferase reporter, at 10 µM, stronger effect = higher value. (In general: A reporter such as luciferase makes a cellular process visible.)
Assay [9] has as its target Alpha-2C adrenergic receptor (Homo sapiens) (UniProt P18825). Briefly: compounds altering alpha2C-coupled GIRK flux – cell-based, HEK293 alpha2C/GIRK1/2, thallium flux, primary screen (AID 624;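 active = fluorescence slope after compound addition differing from the mean of all screened samples at 99.7% confidence, in either direction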;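 also: slope of fluorescence ratio to pre-addition baseline per second over 15 to 24 s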). As to conditions: thallium flux BTC fluorescence, at 10 µM, actives lie on both sides.
Assay [10] is described as follows: inhibitors of larval lipid processing in zebrafish, primary screen, whole organism, PED6 fluorescence, gall bladder and intestine (AID 686;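 active = a full or partial loss of lipid-probe fluorescence in the fish gall bladder, intestine or both, judged by eye; inactive = no fluorescence loss, or compound toxic to the fish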;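 also: larvae 5 to 7 days old with five fish per well; signal comes from phospholipase A2 cleavage of quenched PED6 carried via bile; overnight exposure to compound and PED6 before scoring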). As to conditions: Zebrafish larvae PED6 lipid processing, fluorescence scoring; screened at 20 µM (by protocol). The gist of the method: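 Test system – live zebrafish larvae aged 5-7 days, whole organism · Buffer or medium – E3 fish medium · Reagent – quenched phospholipase substrate PED6, 100 nM final, ingested by larvae · Doses – 20 µM single dose · Incubation – overnight compound and PED6 incubation · Technique – visual fluorescence microscopy scoring of gall bladder, gut · Read-out basis – visual per-well fluorescence inhibition score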

The source made the active and inactive calls.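 The calls were made as follows, unless noted: active = inhibition above 20% together with a positive visual image hit; inconclusive = visual image hit but inhibition not above 20%; inactive = no visual image hit.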

Sequence of Alpha-2C adrenergic receptor (Homo sapiens) (P18825 whole entry, looked up): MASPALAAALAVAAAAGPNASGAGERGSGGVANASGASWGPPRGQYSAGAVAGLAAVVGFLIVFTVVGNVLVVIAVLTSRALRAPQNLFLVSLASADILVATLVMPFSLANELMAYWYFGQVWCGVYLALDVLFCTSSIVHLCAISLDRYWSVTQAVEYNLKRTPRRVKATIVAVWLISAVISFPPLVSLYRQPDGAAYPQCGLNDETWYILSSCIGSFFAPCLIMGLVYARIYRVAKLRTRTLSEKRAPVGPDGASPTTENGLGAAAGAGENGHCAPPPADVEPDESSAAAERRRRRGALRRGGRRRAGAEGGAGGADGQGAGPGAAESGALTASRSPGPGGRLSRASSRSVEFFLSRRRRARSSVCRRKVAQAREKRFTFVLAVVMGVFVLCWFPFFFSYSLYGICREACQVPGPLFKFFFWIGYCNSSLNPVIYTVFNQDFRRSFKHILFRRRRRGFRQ

Regarding `COC(=O)Cc1[nH]nc2c1C(C1C=CCCC1)C(C#N)=C(N)O2` (configuration not stated), in assay [1], the cell count amounted to 592. Also, the inhibition (commonly the relative decrease from the control value, in per cent) in [1] was 5.7% (inactive); in [3] it was -0.2% (inactive); in [7], 18.7% (inactive); in assay [8] it was 26.3% (inactive). The inhibition of aggregation in [2] is 7.6% (inactive). Also, the nuclei count in assay [2] was 90.6%; in [3], 117%. For the same compound, the values for the fluorescence slope in assay [4] and in [6] were -0.41 (inactive) and 0.00509 (inactive), respectively. Further, the NADPH fluorescence slope in assay [5] is 2.6e-05 (inactive).

Take `CCCc1ccccc1OCCNC(C)=O`: the cell count in assay [1] was determined as 585. Besides, the inhibition was 9.6% (inactive) in assay [1], -76.7% (inactive) in [3], -4.34% (inactive) in assay [7] and 3.6% (inactive) in [8]. Also, in [2], the inhibition of aggregation is 18.6% (inactive). For the same compound, the nuclei count stood at 116% in assay [2] and 105% in assay [3]. Further, the fluorescence slope in [4] was -0.366 (inactive). Further, the NADPH fluorescence slope in assay [5] was -3.9e-06 (inactive). For the same compound, in assay [9], the slope is 0.00527 (inactive). For the same compound, the compound was classed as inactive in assay [10].

With `O=C(Nc1ccccc1C(=O)O)c1cccc(NC(=O)c2ccc(Br)o2)c1`, the cell count in [1] came to 489. Also, the inhibition in [1] is -9.3% (inactive); in assay [3], -26.5% (inactive); in assay [7], 6.35% (inactive); in [8], 8.3% (inactive). The inhibition of aggregation in assay [2] is -2.4% (inactive). The nuclei count in assay [2] turned out to be 99.2%; in assay [3] it was 161%. Further, the fluorescence slope in assay [4] was -0.441 (inactive). For the same compound, the NADPH fluorescence slope in [5] is -4e-05 (inactive). Further, the slope in assay [9] is 0.00477 (inactive). In assay [10], the compound was called inactive.

On to `Cc1nc2c3cnn(-c4ccccc4)c3ncn2n1`, for which, in assay [1], the cell count is 470. Besides, the inhibition in assay [1] was 1.7% (inactive); in assay [3], -62.2% (inactive); in assay [7] it was -1.03% (inactive); in assay [8], -18.2% (inactive). Also, in assay [2], the inhibition of aggregation is -9.9% (inactive). The figures for the nuclei count in assay [2] and in assay [3] were 105% and 108%, respectively. In addition, the fluorescence slope in assay [4] is -0.406 (inactive); in [6], 0.00848 (inactive). Moreover, in [5], the NADPH fluorescence slope was 8.7e-05 (inactive).

For `Cc1cc(C)c2c(n1)nn1c(N3CCN(c4ccccc4C)CC3)cc(C)nc21`, in assay [1], the cell count is 420. Further, the inhibition in assay [1] was -11.8% (inactive); in [3], -52.8% (inactive); in assay [7], -4.5% (inactive); in assay [8], -6.94% (inactive). In assay [2], the inhibition of aggregation was -116% (inactive). For the same compound, the nuclei count stood at 81% in [2] and 110% in [3]. Further, the fluorescence slope in assay [4] is -0.447 (inactive); in assay [6], 0.00576 (inactive). Moreover, the NADPH fluorescence slope in [5] was 1.5e-05 (inactive).

For the compound `COc1cccc(-n2nnnc2SCC(=O)NCc2ccco2)c1`, the cell count in assay [1] was 423. For the same compound, the inhibition in assay [1] is -3.3% (inactive); in assay [3], -44.9% (inactive); in assay [7], 19.3% (inactive); in assay [8] it was 21.4% (inactive). In addition, the inhibition of aggregation in assay [2] is -7.7% (inactive). The nuclei count in [2] came out at 94%; in [3] it was 128%. In addition, the figures for the fluorescence slope in assay [4] and in [6] were -0.548 (inactive) and 0.00522 (inactive), respectively. Also, the NADPH fluorescence slope in [5] is -2.6e-05 (inactive).

Consider `CCOc1ccc(C(=O)Nc2cc(C)on2)cc1OCC`, for which the cell count in assay [1] stood at 372. For the same compound, the inhibition in assay [1] was -2.3% (inactive); in [3], -61.3% (inactive); in assay [7], 11.5% (inactive); in [8], 7.31% (inactive). For the same compound, in assay [2], the inhibition of aggregation was -2.8% (inactive). The nuclei count was determined as 110% in assay [2] and 108% in assay [3]. For the same compound, the fluorescence slope in assay [4] is -0.437 (inactive); in [6], 0.00551 (inactive). In addition, in assay [5], the NADPH fluorescence slope is -5.8e-05 (inactive).

Regarding `CN1CCN(C(=O)CCC(=O)c2ccc(F)cc2)CC1`, in [1], the cell count is 478. The inhibition is 3.9% (inactive) in [1], -2.6% (inactive) in [3], 5.42% (inactive) in [7] and 11.9% (inactive) in assay [8]. The inhibition of aggregation in [2] was -7.4% (inactive). Besides, the nuclei count stood at 122% in assay [2] and 97.1% in assay [3]. Moreover, the fluorescence slope is -0.444 (inactive) in assay [4] and 0.00581 (inactive) in assay [6]. The NADPH fluorescence slope in assay [5] is 5.6e-05 (inactive).

For the compound `COC(=O)c1sc(S(=O)(=O)N2CCN(c3ccccc3)CC2)c(C(=O)OC)c1C`, the cell count in [1] was 394. Also, the inhibition is 3.6% (inactive) in assay [1], -151% (inactive) in [3], 19.8% (inactive) in [7] and 22.7% (inactive) in assay [8]. In [2], the inhibition of aggregation is -23.7% (inactive). For the same compound, the nuclei count came to 76.7% in assay [2] and 117% in assay [3]. Moreover, the fluorescence slope in [4] is -0.385 (inactive). For the same compound, the NADPH fluorescence slope in assay [5] was -3.6e-05 (inactive). Besides, the slope in assay [9] was 0.00645 (inactive). For the same compound, the outcome in assay [10] was inactive.

Turning to `COc1cc2[nH]c(=O)n(CCC(=O)N3CCc4ccccc4C3)c(=O)c2cc1OC`, the cell count in [1] is 452. The inhibition was -20.3% (inactive) in assay [1], -83.3% (inactive) in [3], 14.4% (inactive) in assay [7] and -15.8% (inactive) in assay [8]. Besides, the inhibition of aggregation in assay [2] was 6.9% (inactive). Moreover, the nuclei count in assay [2] stood at 94.4%; in assay [3], 108%. The fluorescence slope in assay [4] was -0.15 (inactive); in [6], 0.00747 (inactive). For the same compound, the NADPH fluorescence slope in [5] is -9.5e-06 (inactive).

Take `CSc1nnc(-c2nnc(SC)n2-c2ccccc2)n1-c1ccccc1`: the cell count in assay [1] is 879. For the same compound, the inhibition in assay [1] is -9.3% (inactive); in [3], -143% (inactive); in assay [7], 9.27% (inactive); in assay [8], 27.2% (inactive). Moreover, the inhibition of aggregation in assay [2] is -8% (inactive). Further, the nuclei count was determined as 109% in [2] and 123% in assay [3]. In addition, the fluorescence slope in assay [4] is -0.532 (inactive); in assay [6], 0.00464 (inactive). Moreover, the NADPH fluorescence slope in [5] is -2.1e-05 (inactive).

Turning to `COc1ncnc2c1N=C1CC(C)(C)CC(N)=C1S2`, in assay [1], the cell count worked out at 309. Moreover, the inhibition is 0.8% (inactive) in [1], -16.2% (inactive) in [3], 13.3% (inactive) in [7] and 35% (inactive) in assay [8]. Further, the inhibition of aggregation in assay [2] was -0.2% (inactive). The nuclei count in [2] and in assay [3] was 115% each time. Besides, the values for the fluorescence slope in [4] and in [6] were -0.37 (inactive) and 0.00511 (inactive), respectively. Moreover, in assay [5], the NADPH fluorescence slope is -3.5e-05 (inactive).

Turning to `CC12C(=O)N(CCC(=O)O)C(=O)C1C1C=CC2C1` (configuration not stated), in [1], the cell count came out at 666. Besides, the inhibition in [1] was 23.6% (active); in assay [3] it was 7.8% (inactive); in [7], 17.6% (inactive); in [8], 21.9% (inactive). Also, the inhibition of aggregation in assay [2] is 3.1% (inactive). The nuclei count came to 99.2% in assay [2] and 114% in [3]. Further, the fluorescence slope in assay [4] is -0.456 (inactive); in [6], 0.00503 (inactive). The NADPH fluorescence slope in [5] was -4.5e-05 (inactive).

`O=C(NCc1ccccn1)Nc1ccc2c(c1)OCO2`: in [1], the cell count was 415. Moreover, the inhibition was -12.8% (inactive) in assay [1], 3.1% (inactive) in [3], 10.3% (inactive) in [7] and 99.1% (active) in assay [8]. Moreover, in [2], the inhibition of aggregation was -6.8% (inactive). For the same compound, the nuclei count in assay [2] worked out at 100%; in assay [3] it was 92.3%. In addition, the fluorescence slope was -0.459 (inactive) in [4] and 0.00592 (inactive) in [6]. Also, in assay [5], the NADPH fluorescence slope was -1.3e-06 (inactive).
